In series [1] the target is T1, glucocorticoid receptor (GR) (Homo sapiens, UniProt P04150).
T1 sequence (P04150 1-777): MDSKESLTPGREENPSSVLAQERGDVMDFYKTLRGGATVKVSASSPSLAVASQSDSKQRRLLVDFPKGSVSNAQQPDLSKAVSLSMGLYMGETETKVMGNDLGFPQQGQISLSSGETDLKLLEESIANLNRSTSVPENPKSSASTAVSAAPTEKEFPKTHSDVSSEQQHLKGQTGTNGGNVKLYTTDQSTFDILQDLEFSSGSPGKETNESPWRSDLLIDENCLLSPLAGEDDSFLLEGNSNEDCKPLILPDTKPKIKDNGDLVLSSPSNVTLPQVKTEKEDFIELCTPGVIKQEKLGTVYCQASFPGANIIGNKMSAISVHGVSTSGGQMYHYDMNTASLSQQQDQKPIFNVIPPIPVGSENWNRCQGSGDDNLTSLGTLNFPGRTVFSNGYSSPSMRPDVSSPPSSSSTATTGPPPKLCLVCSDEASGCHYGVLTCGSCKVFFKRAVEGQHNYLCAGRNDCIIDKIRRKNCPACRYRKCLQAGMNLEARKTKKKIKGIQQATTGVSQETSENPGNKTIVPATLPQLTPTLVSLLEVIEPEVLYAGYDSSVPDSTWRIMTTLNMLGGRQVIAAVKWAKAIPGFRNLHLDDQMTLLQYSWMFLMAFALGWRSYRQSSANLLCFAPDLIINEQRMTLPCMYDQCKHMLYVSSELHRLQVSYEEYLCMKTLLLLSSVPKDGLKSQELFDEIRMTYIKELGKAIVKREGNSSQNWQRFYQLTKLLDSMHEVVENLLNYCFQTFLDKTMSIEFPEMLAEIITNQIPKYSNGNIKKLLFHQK
The series can be described thus: GR antagonism assay. In kind it is biochemical. To be noted: read-out: antagonism to GR.

The subject of the next series is BT-549 cells. The series can be described thus: MTT cell viability assay on BT-549 cells. In kind it is cell-based, Human. As to conditions: BT-549 model cells (Fig. 1B). On the technique in general: Formazan colour is commonly taken as a measure of viable cells.
The target of a further series is Recombinant human LIF (Homo sapiens, UniProt P15018). The experiment in a line: Surface plasmon resonance. In kind it is binding. As to conditions: SPR.
The conditions of series [2]: rats.
Series [3] deals with MDA-MB-231 xenograft tumors. The experiment in a line: MDA-MB-231 xenograft study. Format: in vivo, athymic nude mice. To be noted: 5 mg/kg/day s.c. 3 days/week.
Series [4] relates to salmonella typhimurium strains TA98, TA100, TA1535, TA1537 and E.coli combo. The experiment in a line: Ames test. To be noted: with and without metabolic activation, OECD guideline no.471. (The Ames test detects mutagens through reverse mutation in bacteria.)
Series [5] deals with LIFR downstream signaling in MDA-MB-231 and BT-549 cells. The series can be described thus: Western blotting of LIFR downstream signaling. In kind it is cell-based, Human. The procedure, abridged: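 After 24 h serum starvation and 1 h pretreatment with test compound (100 nM), cells were stimulated for 10 min with LIF (MDA-MB-231, BT-549), or with OSM or CNTF at 10 ng (BT-549). For downstream kinases, cells were treated with 100 nM. Lysates were made in RIPA with protease/phosphatase inhibitors and blotted with ECL detection. p-STAT3 bands were quantified, normalized to total STAT3 and expressed as fold over control.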
A general note: In western blotting, separated proteins are transferred to a membrane and probed.

In series [6] the test system is TNBC cells (BT-549, SUM-159, MDA-MB-231, HCC1937, MDA-MB-468, HCC1806). The series can be described thus: MTT cell viability assay in TNBC cells. In kind it is cell-based, Human. To be noted: read-out: IC50, cell viability of TNBC cells, 5 days.
Series [7] concerns CSCs from MDA-MB-231 and BT-549 cells. The series can be described thus: Extreme limiting dilution assay. Format: cell-based, Human. As to conditions: 10 days. The procedure, abridged:
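ALDH+ CSCs were sorted by ALDEFLUOR flow cytometry and grown in supplemented MammoCult. They were seeded at 100, 50, 20, 10, 5 and 1 cells/well on ultra-low attachment plates with vehicle or test compound. After 10 days, wells with spheres were scored at each density, and stem cell frequency was estimated by ELDA analysis.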

The conditions of series [8]: human.
The next series has as its target T2, GR (Homo sapiens, UniProt P04150).
T2 sequence (P04150 1-777): T1 sequence (P04150 1-777)
The series can be described thus: In vitro steroid receptor binding assays. As to conditions: receptor binding studies (Fig. 1C).

For series [9], the system named is MDA-MB-231 and SUM-159 cells. The series can be described thus: Clonogenic survival assay. Format: cell-based, Human. To be noted: EC359 20 nM.
Series [10] concerns MDA-MB-231 and BT-549 cells. The experiment in a line: Matrigel invasion chamber assay. Format: cell-based, Human. To be noted: EC359 25 nM, 22 h.
For series [11] the following is noted: intraperitoneal and oral dosing.
In series [12] the test system is MDA-MB-231 and BT-549 cells. The series can be described thus: Annexin V/PI staining. Format: cell-based, Human.
Series [13] has as its system MDA-MB-231 and BT-549 cells. To be noted: 72 h.
The conditions of series [14]: human. This is another data set of the same source.
For a further series, the target named is CYP 2D6 (Homo sapiens, UniProt P10635).
Series [15] concerns ALDH+ (CSCs) and ALDH− (non CSCs) cells. The experiment in a line: Cell Titer-Glo viability of CSCs and non CSCs. As to conditions: 3 days. Format: cell-based, Human.
The subject of the next series is TNBC PDX tumors. The experiment in a line: TNBC patient derived xenograft. Format: in vivo, SCID mice. As to conditions: 10 mg/kg/day s.c. 3 days/week.
Series [16] concerns STAT3-Luc reporter in BT-549 and MDA-MB-231 cells. The experiment in a line: STAT3-luc reporter gene assay. In kind it is cell-based, Human. As to conditions: BT-549, EC359 50 nM pretreatment 1 h. An outline of the steps: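 MDA-MB-231 and BT-549 lines stably transduced with a STAT3-firefly luciferase reporter lentivirus were serum-starved for 24 h and pretreated with test compound (50 nM) for 1 h. They were then stimulated with LIF, CTF1, OSM or CNTF at indicated concentrations for 24 h. Lysates in passive lysis buffer were read by dual-luciferase luminescence; n=3.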

For series [17] the following is noted: human. This is another data set of the same source.

Like-named read-outs stand apart in the source and are kept apart here.

CYP 2D6, sequence (P10635 whole entry): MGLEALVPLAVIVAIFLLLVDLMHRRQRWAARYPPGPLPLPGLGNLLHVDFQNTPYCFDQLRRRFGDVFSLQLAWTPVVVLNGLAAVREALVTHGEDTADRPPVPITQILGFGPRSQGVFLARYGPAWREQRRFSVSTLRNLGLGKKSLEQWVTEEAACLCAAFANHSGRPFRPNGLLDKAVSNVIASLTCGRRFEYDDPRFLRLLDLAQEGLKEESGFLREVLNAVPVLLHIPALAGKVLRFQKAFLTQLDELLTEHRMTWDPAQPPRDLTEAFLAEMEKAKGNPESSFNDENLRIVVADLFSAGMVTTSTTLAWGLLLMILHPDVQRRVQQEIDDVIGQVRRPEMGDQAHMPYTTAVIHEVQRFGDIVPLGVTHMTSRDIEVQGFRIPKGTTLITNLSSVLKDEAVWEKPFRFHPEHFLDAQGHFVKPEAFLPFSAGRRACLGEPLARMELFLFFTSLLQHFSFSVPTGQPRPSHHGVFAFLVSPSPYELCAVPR
Recombinant human LIF, sequence (P15018 23-202): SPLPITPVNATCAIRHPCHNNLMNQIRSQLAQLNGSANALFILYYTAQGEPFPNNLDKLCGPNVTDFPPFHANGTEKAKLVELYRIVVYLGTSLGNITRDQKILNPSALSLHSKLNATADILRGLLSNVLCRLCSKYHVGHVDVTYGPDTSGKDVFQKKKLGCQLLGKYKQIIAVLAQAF

For the molecule `C#CC(F)(F)[C@]1(O)CC[C@H]2[C@@H]3CCC4=CC(=O)CCC4=C3[C@@H](c3ccc(C4CC4)cc3)C[C@@]21C` [EC330], the IC50 in [1] worked out at 79.8 nM.
Usually Tmax stands for the time from dosing to the highest level. Regarding `C#CC(F)(F)[C@]1(O)CC[C@H]2[C@@H]3CCC4=CC(=O)CCC4=C3[C@@H](c3ccc(-c4c(C)cc(C)cc4C)cc3)C[C@@]21C` [EC359], the “inhibitory activity in cell viability assay” value with BT-549 cells was “significant inhibitory activity on par with EC330”. At Recombinant human LIF, the “binding to LIF” value was “binding to LIFR, but not LIF”. Besides, in series [2] (IV 5 mg/kg), the AUC0-inf turned out to be 15573.91 ng·h/mL, the AUC0-last came to 15544.36 ng·h/mL, the T½ is on record as 3.86 h and the “mean C0” value turned out to be 74669.11 ng/mL. Also, in series [2] (oral 10 mg/kg), the AUC0-inf was determined as 3876.82 ng·h/mL, the AUC0-last is 3792.26 ng·h/mL, the Tmax is reported as 2.67 h and the “mean Cmax” value was 919.50 ng/mL. In series [3], the “body weights of mice” value is on record as “remained unchanged”, the “proliferating cells (Ki-67 positive cells) in tumors” value is on record as “fewer proliferating cells” and the “tumor progression (tumor volume)” value is recorded as “significantly reduced”. Moreover, in series [3] (RT-qPCR), the “activation of STAT3 target genes in tumors” value is on record as “significant decrease”. Also, the “mutagenicity (Ames test)” value in series [4] is “non-mutagenic”. Moreover, the “STAT3 activation by OSM and CNTF (phosphorylation)” value in series [5] (BT-549, EC359 100 nM 1 h, then OSM or CNTF 10 ng, 10 min) is “reduced”. Further, the “LIF activation of STAT3 (phosphorylation)” value in series [5] (EC359 100 nM 1 h, then LIF 10 min, BT-549 and MDA-MB-231) is “substantially reduced”. In addition, the IC50 in [6] lay within 10 to 50 nM. Also, the “self renewal of CSCs” value in series [7] is “significantly reduced”. For the same molecule, the plasma protein binding result in series [8] is “high”. Further, on GR, the “affinity to GR” value is on record as “lack of affinity”. Also, in [9], the colony formation ability entry is “significantly reduced”. Further, the invasion potential entry in series [10] is listed as “significantly reduced”. Besides, the “bioavailability (PK)” value in series [11] is “Good bioavailability”. The “Annexin V positive cells” value in [12] is “significantly increased”. In addition, in series [13], the “caspase 3/7 activity” value is given as “significantly increased”. Further, the Metabolic stability result in series [14] was “moderate”. In addition, the “CYP 2D6 inhibition” value on CYP 2D6 is listed as “inhibits 2D6”. In addition, in series [15], the “viability of ALDH+ and ALDH− cells” value is “similarly inhibited”. Moreover, in the series with TNBC PDX tumors, the body weight entry is “did not affected”, the “proliferating cells (Ki-67) in PDX tumors” value is “fewer proliferating cells” and the “tumor progression (tumor volume)” value is on record as “significantly reduced”. Besides, in series [16], the “LIF stimulated STAT3 reporter activity” value was “inhibited”; the “OSM, CNTF and CTF1 mediated STAT3 activity” value is given as “blocked”. For the same molecule, in series [17], the plasma stability result is given as “moderate”.

The values are drawn from article PMC6677593 (Molecular cancer therapeutics, 2019).
